The values that follow come from ChEMBL document CHEMBL1132552, “Synthesis, characterization, and structure-activity relationships of amidine-substituted (bis)benzylidene-cycloketone olefin isomers as potent and selective factor Xa inhibitors” (J Med Chem, 1999).

The term Ki denotes the equilibrium dissociation constant of an inhibitor or competing ligand from its target. A higher Ki goes with lower affinity.

Sequence of Coagulation factor X (P00742 41-179 limits assumed): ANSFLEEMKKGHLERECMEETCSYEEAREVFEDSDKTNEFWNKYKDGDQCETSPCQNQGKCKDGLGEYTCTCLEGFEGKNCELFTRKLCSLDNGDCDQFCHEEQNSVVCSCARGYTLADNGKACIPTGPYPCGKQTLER
Sequence of Coagulation factor X (P00742 235-488 limits assumed): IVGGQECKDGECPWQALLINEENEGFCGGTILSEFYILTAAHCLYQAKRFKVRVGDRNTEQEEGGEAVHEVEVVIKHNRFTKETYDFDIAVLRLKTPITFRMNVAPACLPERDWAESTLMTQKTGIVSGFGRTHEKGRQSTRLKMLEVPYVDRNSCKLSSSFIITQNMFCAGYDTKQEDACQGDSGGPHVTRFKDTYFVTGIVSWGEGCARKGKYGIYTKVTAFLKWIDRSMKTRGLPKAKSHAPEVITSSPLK

One test has as its target T1, Serine protease 1 (Bos taurus, UniProt P00760).
T1 sequence (P00760 whole entry): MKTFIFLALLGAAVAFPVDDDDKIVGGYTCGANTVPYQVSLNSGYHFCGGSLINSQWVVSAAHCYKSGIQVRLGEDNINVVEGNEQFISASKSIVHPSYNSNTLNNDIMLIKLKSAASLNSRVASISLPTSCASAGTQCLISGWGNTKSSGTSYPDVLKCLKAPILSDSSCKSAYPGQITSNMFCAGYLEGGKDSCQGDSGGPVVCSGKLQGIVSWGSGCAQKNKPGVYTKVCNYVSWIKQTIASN
Put plainly: In vitro inhibition of bovine trypsin(Trp). A digest of the protocol: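 Buffer was 150 mM NaCl, 2.5 mM CaCl₂, 50 mM Tris-HCl pH 7.5, 0.1% PEG 6000. Read in a microplate reader at ~23 °C in the dark across varying inhibitor concentrations. Ki from competitive treatment; duplicate runs.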
`CN(C)C(=N)c1ccc(/C=C2\CCCC/C(=C\c3ccc(C(=N)N)cc3)C2=O)cc1` gave a Ki of 500 nM.

In turn, `N=C(N)c1ccc(/C=C2/CC/C(=C\c3ccc(C(=N)N)cc3)C2=O)cc1` displayed a Ki of 730 nM.

`N=C(N)c1ccc(/C=C2/CCCCCC/C(=C\c3ccc(C(=N)N)cc3)C2=O)cc1`: the Ki was 340 nM. Compared with the last compound, the Ki is about 2.1-fold lower.

On to `CN(C)C(=N)c1ccc(/C=C2/CCCC/C(=C\c3ccc(C(=N)N)cc3)C2=O)cc1`, for which the inhibition constant Ki amounted to 15 nM.

Consider `C/N=C(/N)c1ccc(/C=C2/CCCC/C(=C\c3ccc(C(=N)N)cc3)C2=O)cc1`, for which the affinity, expressed as Ki, was 155 nM.

In the case of `N=C(N)c1ccc(/C=C2\CC(c3ccccc3)C/C(=C\c3ccc(C(=N)N)cc3)C2=O)cc1` (stereo not drawn), the affinity corresponds to a Ki of 56 nM.

The compound `N=C(N)c1ccc(/C=C2/CC(c3ccccc3)C/C(=C/c3ccc(C(=N)N)cc3)C2=O)cc1` (stereo not drawn) registered an inhibition constant (Ki) of 100 nM.

Compound `COC(=O)C1C/C(=C\c2ccc(C(=N)N)cc2)C(=O)/C(=C/c2ccc(C(=N)N)cc2)C1` (stereo not drawn) came in with an inhibition constant (Ki) of 72 nM.

In the case of `N=C(N)c1ccc(/C=C2/CCC/C(=C/c3ccc(C(=N)N)cc3)C2=O)cc1`, the inhibition constant Ki is 440 nM. This Ki lies about 6.1-fold higher than the previous one.

As to `CN(C)C(=N)c1ccc(/C=C2/CCCC/C(=C/c3ccc(C(=N)N)cc3)C2=O)cc1`, the Ki was 90 nM.

In the case of `N=C(N)c1ccc(/C=C2/CCC/C(=C\c3ccc(C(=N)N)cc3)C2=O)cc1`, the Ki was 260 nM. This Ki lies about 2.9-fold higher than the previous one.

The compound `COC(=O)C1C/C(=C/c2ccc(C(=N)N)cc2)C(=O)/C(=C\c2ccc(C(=N)N)cc2)C1` (stereo not drawn) came in with a Ki of 100 nM.

As to `N=C(N)c1ccc(/C=C2\CCCCC/C(=C\c3ccc(C(=N)N)cc3)C2=O)cc1`, the affinity corresponds to a Ki of 310 nM.

Compound `N=C(N)c1ccc(/C=C2/CCCC/C(=C/c3ccc(C(N)=O)cc3)C2=O)cc1` registered a Ki of 690 nM. Compared with the last compound, the Ki is about 2.2-fold higher.

On to `N=C(N)c1ccc(/C=C2/CC(c3ccccc3)C/C(=C\c3ccc(C(=N)N)cc3)C2=O)cc1` (stereo not drawn), for which affinity was put at a Ki of 160 nM.

In turn, `CN(C)C(=N)c1ccc(/C=C2/CCCC/C(=C\c3ccc(C(=N)N(C)C)cc3)C2=O)cc1` registered an inhibitory constant (Ki) of over 5000 nM.

`N=C(N)c1ccc(/C=C2/CCCCC/C(=C/c3ccc(C(=N)N)cc3)C2=O)cc1`: the affinity corresponds to a Ki of 100 nM.

Compound `CCOC(=O)N1C/C(=C/c2ccc(C(=N)N)cc2)C(=O)/C(=C\c2ccc(C(=N)N)cc2)C1` had a Ki of 20 nM. This Ki lies about 5-fold lower than the previous one.

In the case of `C/N=C(\N)c1ccc(/C=C2/CCCC/C(=C/c3ccc(C(=N)N)cc3)C2=O)cc1`, the inhibitory constant (Ki) is 30 nM. This Ki lies about 1.5-fold higher than the previous one.

The target of another test is Coagulation factor X (Homo sapiens, UniProt P00742). Briefly: In vitro inhibition of human coagulation factor Xa (Xa) in a purified enzyme system. A digest of the protocol:
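Buffer: 150 mM NaCl, 2.5 mM CaCl₂, 50 mM Tris-HCl pH 7.5, 0.1% PEG 6000. For very tight binding, enzyme was lowered to 0.1 nM, or data at 0.3 and 1 nM enzyme were fitted to a modified Morrison equation.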
In turn, `CN(C)C(=N)c1ccc(/C=C2\CCCC/C(=C\c3ccc(C(=N)N)cc3)C2=O)cc1` displayed a Ki of 350 nM.

As for `N=C(N)c1ccc(/C=C2/CC/C(=C\c3ccc(C(=N)N)cc3)C2=O)cc1`, the inhibitory constant (Ki) stood at 230 nM.

In the case of `N=C(N)c1ccc(/C=C2/CCCCCC/C(=C\c3ccc(C(=N)N)cc3)C2=O)cc1`, affinity was put at a Ki of 320 nM.

The compound `CN(C)C(=N)c1ccc(/C=C2/CCCC/C(=C\c3ccc(C(=N)N)cc3)C2=O)cc1` displayed a Ki of 52 nM.

In turn, `C/N=C(/N)c1ccc(/C=C2/CCCC/C(=C\c3ccc(C(=N)N)cc3)C2=O)cc1` registered an inhibition constant Ki of 500 nM.

Regarding `N=C(N)c1ccc(/C=C2\CC(c3ccccc3)C/C(=C\c3ccc(C(=N)N)cc3)C2=O)cc1` (stereo not drawn), the inhibition constant Ki is 3300 nM.

`N=C(N)c1ccc(/C=C2/CC(c3ccccc3)C/C(=C/c3ccc(C(=N)N)cc3)C2=O)cc1` (stereo not drawn) displayed a Ki of 5.2 nM.

Regarding `COC(=O)C1C/C(=C\c2ccc(C(=N)N)cc2)C(=O)/C(=C/c2ccc(C(=N)N)cc2)C1` (stereo not drawn), the Ki was over 5000 nM.

For `N=C(N)c1ccc(/C=C2/CCC/C(=C/c3ccc(C(=N)N)cc3)C2=O)cc1`, the Ki was found to be 18 nM.

Regarding `COC(=O)C1C/C(=C/c2ccc(C(=N)N)cc2)C(=O)/C(=C\c2ccc(C(=N)N)cc2)C1` (stereo not drawn), the inhibition constant (Ki) is 4.8 nM. This Ki is about 3.8-fold lower than that of the compound before.

As for `N=C(N)c1ccc(/C=C2\CCCCC/C(=C\c3ccc(C(=N)N)cc3)C2=O)cc1`, affinity was put at a Ki of 1800 nM.

Take `N=C(N)c1ccc(/C=C2/CCCC/C(=C/c3ccc(C(N)=O)cc3)C2=O)cc1`: affinity was put at a Ki of 50 nM. Against the preceding compound, the Ki is about 36-fold lower.

`N=C(N)c1ccc(/C=C2/CC(c3ccccc3)C/C(=C\c3ccc(C(=N)N)cc3)C2=O)cc1` (stereo not drawn) showed a Ki of 395 nM.

The compound `CN(C)C(=N)c1ccc(/C=C2/CCCC/C(=C\c3ccc(C(=N)N(C)C)cc3)C2=O)cc1` had an inhibitory constant (Ki) of over 5000 nM.

For `N=C(N)c1ccc(/C=C2/CCCCC/C(=C/c3ccc(C(=N)N)cc3)C2=O)cc1`, the affinity corresponds to a Ki of 4.6 nM.

The compound `CCOC(=O)N1C/C(=C/c2ccc(C(=N)N)cc2)C(=O)/C(=C\c2ccc(C(=N)N)cc2)C1` showed a Ki of 2.5 nM.

Consider `C/N=C(\N)c1ccc(/C=C2/CCCC/C(=C/c3ccc(C(=N)N)cc3)C2=O)cc1`, for which the inhibitory constant (Ki) was found to be 12 nM.

The target of another test is Prothrombin (Homo sapiens, UniProt P00734). Briefly: In vitro inhibition of human thrombin(FIIa). Summed up:
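Medium: 150 mM NaCl, 2.5 mM CaCl₂, 50 mM Tris-HCl pH 7.5, 0.1% PEG 6000. Microplate reader readings at room temperature (~23 °C), light excluded, varying inhibitor concentrations. Competitive Ki derived; assays in duplicate.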
The compound `CN(C)C(=N)c1ccc(/C=C2\CCCC/C(=C\c3ccc(C(=N)N)cc3)C2=O)cc1` gave a Ki of 3700 nM.

Compound `N=C(N)c1ccc(/C=C2/CC/C(=C\c3ccc(C(=N)N)cc3)C2=O)cc1` showed a Ki of 19200 nM.

Compound `CN(C)C(=N)c1ccc(/C=C2/CCCC/C(=C\c3ccc(C(=N)N)cc3)C2=O)cc1` showed a Ki of 120 nM.

Compound `C/N=C(/N)c1ccc(/C=C2/CCCC/C(=C\c3ccc(C(=N)N)cc3)C2=O)cc1` showed a Ki of 360 nM.

As for `N=C(N)c1ccc(/C=C2\CC(c3ccccc3)C/C(=C\c3ccc(C(=N)N)cc3)C2=O)cc1` (stereo not drawn), the inhibition constant Ki was 630 nM.

For `N=C(N)c1ccc(/C=C2/CC(c3ccccc3)C/C(=C/c3ccc(C(=N)N)cc3)C2=O)cc1` (stereo not drawn), the Ki is 1700 nM.

In turn, `COC(=O)C1C/C(=C\c2ccc(C(=N)N)cc2)C(=O)/C(=C/c2ccc(C(=N)N)cc2)C1` (stereo not drawn) gave a Ki of 4400 nM.

In the case of `N=C(N)c1ccc(/C=C2/CCC/C(=C/c3ccc(C(=N)N)cc3)C2=O)cc1`, the inhibition constant (Ki) worked out at 810 nM.

`N=C(N)c1ccc(/C=C2/CCC/C(=C\c3ccc(C(=N)N)cc3)C2=O)cc1` had an inhibitory constant (Ki) of 120 nM.

As to `COC(=O)C1C/C(=C/c2ccc(C(=N)N)cc2)C(=O)/C(=C\c2ccc(C(=N)N)cc2)C1` (stereo not drawn), affinity was put at a Ki of 1100 nM.

On to `N=C(N)c1ccc(/C=C2\CCCCC/C(=C\c3ccc(C(=N)N)cc3)C2=O)cc1`, for which the Ki stood at 2100 nM.

With `N=C(N)c1ccc(/C=C2/CCCC/C(=C/c3ccc(C(N)=O)cc3)C2=O)cc1`, the inhibition constant Ki was found to be 110 nM. This Ki lies about 19-fold lower than the previous one.

`N=C(N)c1ccc(/C=C2/CC(c3ccccc3)C/C(=C\c3ccc(C(=N)N)cc3)C2=O)cc1` (stereo not drawn) had an inhibitory constant (Ki) of 325 nM.

As to `CN(C)C(=N)c1ccc(/C=C2/CCCC/C(=C\c3ccc(C(=N)N(C)C)cc3)C2=O)cc1`, the Ki was over 5000 nM.

`N=C(N)c1ccc(/C=C2/CCCCC/C(=C/c3ccc(C(=N)N)cc3)C2=O)cc1` came in with a Ki of 300 nM.

`CCOC(=O)N1C/C(=C/c2ccc(C(=N)N)cc2)C(=O)/C(=C\c2ccc(C(=N)N)cc2)C1` registered a Ki of 380 nM.

For the compound `C/N=C(\N)c1ccc(/C=C2/CCCC/C(=C/c3ccc(C(=N)N)cc3)C2=O)cc1`, the Ki came to 1600 nM.
